Source: ChEMBL document CHEMBL1128459, “Characterization of potent and selective antagonists at postsynaptic 5-HT1A receptors in a series of N4-substituted arylpiperazines” (J Med Chem, 1995)
pKi: −log10 of the molar value.

How the values were obtained:
Rattus norvegicus [1] = experiment: Compound after subcutaneous administration was evaluated for antagonist activity against hypothermia induced by 8-hydroxy -DPAT in rat; format: functional; conditions: sc, read-out: ID50 (the source's name)
Method in brief: (§1)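 Male Wistar rats (200-220 g) had rectal temperature taken, then received the test drug sc in distilled water (1.0 mL/kg). After 30 min they got 8-OH-DPAT 0.16 mg/kg sc, and temperature was remeasured 30 min later. Change from basal was scored.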

Rattus norvegicus [2] = organism: Rattus norvegicus; experiment: Maximum antagonist effect (% effect) expressed relative to 8-hydroxy-DPAT (100%); format: functional
Method in brief: (§2)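 In the rat rectal-temperature model (sc dosing, 8-OH-DPAT 0.16 mg/kg sc for antagonism), the maximal percentage of induced hypothermia (agonist) and of block of 8-OH-DPAT hypothermia (antagonist) was recorded. Each value is given with the dose at which it was reached.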

[3] = biological target: T1, Adrenergic receptor alpha-1 (Rattus norvegicus, UniProt P15823+P23944+P43140); experiment: In vitro binding affinity towards Alpha-1 adrenergic receptor in rat cortex was determined using [3H]prazosin as radioligand
T1 sequence (P15823 whole entry): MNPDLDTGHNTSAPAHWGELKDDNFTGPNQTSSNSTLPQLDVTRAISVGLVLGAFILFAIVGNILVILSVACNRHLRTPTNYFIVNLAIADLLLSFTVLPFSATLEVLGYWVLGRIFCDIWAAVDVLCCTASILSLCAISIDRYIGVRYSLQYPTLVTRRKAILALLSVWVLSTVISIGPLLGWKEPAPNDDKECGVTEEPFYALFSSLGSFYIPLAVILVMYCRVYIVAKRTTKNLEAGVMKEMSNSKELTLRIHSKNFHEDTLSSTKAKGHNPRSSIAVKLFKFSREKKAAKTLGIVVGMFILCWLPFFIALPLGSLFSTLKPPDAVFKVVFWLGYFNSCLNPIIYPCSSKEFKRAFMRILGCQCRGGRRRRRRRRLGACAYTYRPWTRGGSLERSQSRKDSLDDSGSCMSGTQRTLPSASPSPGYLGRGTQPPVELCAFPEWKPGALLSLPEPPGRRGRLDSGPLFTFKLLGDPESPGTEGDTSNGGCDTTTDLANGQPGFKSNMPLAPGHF
T1 sequence (P23944 whole entry): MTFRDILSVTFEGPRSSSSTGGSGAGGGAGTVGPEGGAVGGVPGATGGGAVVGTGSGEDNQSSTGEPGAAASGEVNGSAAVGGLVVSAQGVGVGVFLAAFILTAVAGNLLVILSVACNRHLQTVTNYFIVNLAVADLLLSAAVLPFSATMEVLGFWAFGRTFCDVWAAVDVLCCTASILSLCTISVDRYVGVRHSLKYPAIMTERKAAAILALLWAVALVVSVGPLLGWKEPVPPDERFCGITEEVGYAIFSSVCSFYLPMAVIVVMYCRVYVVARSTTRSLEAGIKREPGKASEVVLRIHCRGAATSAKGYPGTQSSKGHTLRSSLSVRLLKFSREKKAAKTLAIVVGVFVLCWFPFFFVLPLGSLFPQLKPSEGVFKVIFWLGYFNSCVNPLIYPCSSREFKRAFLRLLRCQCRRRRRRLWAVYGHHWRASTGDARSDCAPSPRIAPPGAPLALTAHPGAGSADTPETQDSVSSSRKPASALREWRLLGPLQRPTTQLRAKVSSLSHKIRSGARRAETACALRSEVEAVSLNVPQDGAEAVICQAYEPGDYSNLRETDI
T1 sequence (P43140 whole entry): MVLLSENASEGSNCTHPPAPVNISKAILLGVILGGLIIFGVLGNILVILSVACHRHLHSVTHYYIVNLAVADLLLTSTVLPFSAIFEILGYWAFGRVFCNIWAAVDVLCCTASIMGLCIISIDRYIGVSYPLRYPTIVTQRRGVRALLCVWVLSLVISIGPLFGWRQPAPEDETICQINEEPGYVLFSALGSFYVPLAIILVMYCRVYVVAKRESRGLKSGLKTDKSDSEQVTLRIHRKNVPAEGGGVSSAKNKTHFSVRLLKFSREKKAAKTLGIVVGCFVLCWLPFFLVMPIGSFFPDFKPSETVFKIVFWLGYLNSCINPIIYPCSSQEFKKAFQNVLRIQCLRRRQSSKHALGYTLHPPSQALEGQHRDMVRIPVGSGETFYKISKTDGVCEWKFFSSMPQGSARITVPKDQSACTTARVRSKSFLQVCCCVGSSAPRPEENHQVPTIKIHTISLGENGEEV
Method in brief: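 Rat frontal cortex membranes (1/80 wt/vol), no preincubation, in 50 mM Tris pH 7.6 with 4 mM CaCl2 and 0.1% ascorbic acid. Ligand 0.2 nM [3H]prazosin, with phentolamine for nonspecific binding. Incubation 60 min at 25 °C, then filtration. IC50 obtained by regression and converted to pKi with radioligand Kd from saturation experiments.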

[4] = biological target: D(2) dopamine receptor (Rattus norvegicus) (UniProt P61169)
Rattus norvegicus [5] = experiment: Minimum effective agonist dose administered subcutaneously; format: functional; conditions: sc, read-out: MED
Method in brief: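 Male Wistar rats (200-220 g) were given the test drug alone sc in water (1.0 mL/kg), with vehicle reinjected at 30 min. Rectal temperature change from basal was measured 60 min after the first injection. MED for hypothermia was set against vehicle by ANOVA with Dunnett's test, P < 0.05.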

Rattus norvegicus [6] = organism: Rattus norvegicus; experiment: Maximum agonist effect (% effect) expressed relative to 8-hydroxy-DPAT (100%); format: functional; method in brief: as §2
[7] = Ratio of MED (agonist) to that of MED (antagonist) values.; format: functional
Method in brief: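 The MED for inducing hypothermia alone was divided by the MED for blocking 8-OH-DPAT (0.16 mg/kg sc) hypothermia. Both MEDs came from sc dosing in male Wistar rats and were tested against vehicle by ANOVA with Dunnett's test, P < 0.05.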

[8] = biological target: 5-hydroxytryptamine receptor 1B (Rattus norvegicus, UniProt P28564); experiment: Binding affinity at 5-hydroxytryptamine 1B receptor
Method in brief: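 Rat frontal cortex membranes (1/40 wt/vol) were homogenized in 50 mM Tris pH 7.7 with pargyline, 4 mM CaCl2 and 0.1% ascorbic acid, then preincubated for 30 min at 37 °C. Labelled with 2.0 nM [3H]-5-HT, with 100 nM 8-OH-DPAT and 100 nM mesulergine masking 5-HT1A/5-HT2A sites; 5-CT defined nonspecific binding.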

[9] = biological target: T2, 5-hydroxytryptamine receptor 1A (Rattus norvegicus, UniProt P19327); experiment: Binding affinity at 5-hydroxytryptamine 1A receptor
T2 sequence (P19327 whole entry): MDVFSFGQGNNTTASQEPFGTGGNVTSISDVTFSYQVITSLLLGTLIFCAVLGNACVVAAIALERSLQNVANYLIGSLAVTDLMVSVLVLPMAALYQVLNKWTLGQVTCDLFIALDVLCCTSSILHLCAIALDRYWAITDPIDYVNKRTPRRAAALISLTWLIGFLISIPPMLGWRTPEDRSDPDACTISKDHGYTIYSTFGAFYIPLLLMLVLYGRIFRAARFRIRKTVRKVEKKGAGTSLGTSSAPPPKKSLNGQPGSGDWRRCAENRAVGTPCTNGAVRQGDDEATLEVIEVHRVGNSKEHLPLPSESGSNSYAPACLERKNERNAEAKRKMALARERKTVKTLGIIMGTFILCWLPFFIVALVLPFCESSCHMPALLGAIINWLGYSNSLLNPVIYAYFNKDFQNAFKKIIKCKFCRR
Method in brief: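 Rat hippocampal membranes (1/100 wt/vol) in 50 mM Tris pH 7.7 with 4 mM CaCl2, 0.1% ascorbic acid and pargyline. Membranes were spun at 25000g, preincubated 30 min at 37 °C and respun, then incubated with 0.4 nM [3H]-8-OH-DPAT for 30 min at 25 °C. 5-HT defined nonspecific binding, and samples were filtered on PEI-soaked GF/B. IC50 came from regression; pKi = −log[IC50/(1+[L]/Kd)].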

Rattus norvegicus [10] = experiment: Minimum effective antagonist dose administered subcutaneously; format: functional; conditions: sc, read-out: MED; method in brief: as §1
D(2) dopamine receptor [11] = biological target: T3, D(2) dopamine receptor (Rattus norvegicus, UniProt P61169); experiment: In vitro binding affinity towards dopamine D2 receptor in rat striatum was determined using [3H]-spiperone as radioligand; format: tissue-based
Method in brief: (§3)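 Rat striatal membranes (1/300 wt/vol), no preincubation, in 50 mM Tris pH 7.4 with CaCl2, ascorbic acid, 5 mM KCl, 1 mM MgCl2 and 120 mM NaCl. Ligand 0.2 nM [3H]spiperone, with 100 nM ketanserin masking 5-HT2A sites; raclopride defined nonspecific binding. Incubation 30 min at 37 °C, then filtration. pKi derived from regression-based IC50.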

[12] = biological target: Serotonin 1a (5-HT1a) receptor/Adrenergic receptor alpha-1 (Rattus norvegicus) (UniProt P15823+P23944+P43140+P19327); experiment: Ki ratio measured as the Ki values of alpha-1 adrenergic receptor to that of 5-hydroxytryptamine 1A receptor; format: protein assay
D(2) dopamine receptor [13] = biological target: T3, D(2) dopamine receptor; experiment: In vitro binding affinity towards Dopamine receptor D2 in rat striatum was determined using [3H]-spiperone as radioligand; format: tissue-based; method in brief: as §3
[14] = biological target: 5-hydroxytryptamine receptor 1A (Rattus norvegicus) (UniProt P19327); experiment: Ki ratio measured as the Ki values of dopamine receptor to that of 5-hydroxytryptamine 1A receptor
D(2) dopamine receptor [15] = biological target: T3, D(2) dopamine receptor; experiment: In vitro binding affinity towards Dopamine receptor D2 in rat striatum was determined using [3H]spiperone as radioligand; format: tissue-based; method in brief: as §3

Sequence of 5-hydroxytryptamine receptor 1B (P28564 whole entry): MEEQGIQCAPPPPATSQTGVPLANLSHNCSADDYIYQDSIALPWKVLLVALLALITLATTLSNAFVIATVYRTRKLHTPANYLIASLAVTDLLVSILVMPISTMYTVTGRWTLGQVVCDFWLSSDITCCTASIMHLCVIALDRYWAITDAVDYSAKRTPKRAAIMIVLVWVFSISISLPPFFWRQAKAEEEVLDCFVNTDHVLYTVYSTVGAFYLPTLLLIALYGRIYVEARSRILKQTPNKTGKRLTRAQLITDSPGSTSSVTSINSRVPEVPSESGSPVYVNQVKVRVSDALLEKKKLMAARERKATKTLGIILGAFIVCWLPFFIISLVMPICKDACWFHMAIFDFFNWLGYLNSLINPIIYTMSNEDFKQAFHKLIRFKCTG
Sequence of D(2) dopamine receptor (Rattus norvegicus) (P61169 whole entry): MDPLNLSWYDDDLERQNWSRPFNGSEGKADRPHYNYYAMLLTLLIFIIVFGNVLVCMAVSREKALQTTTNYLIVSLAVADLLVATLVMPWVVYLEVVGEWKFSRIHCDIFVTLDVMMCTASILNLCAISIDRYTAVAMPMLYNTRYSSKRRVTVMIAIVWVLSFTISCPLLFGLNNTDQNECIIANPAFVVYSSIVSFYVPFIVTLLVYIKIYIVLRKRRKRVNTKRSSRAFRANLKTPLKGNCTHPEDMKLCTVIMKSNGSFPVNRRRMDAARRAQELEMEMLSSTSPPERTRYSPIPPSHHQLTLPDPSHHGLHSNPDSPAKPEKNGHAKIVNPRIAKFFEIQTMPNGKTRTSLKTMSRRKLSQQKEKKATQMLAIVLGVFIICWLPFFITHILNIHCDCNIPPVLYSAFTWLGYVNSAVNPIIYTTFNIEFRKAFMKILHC
T3 sequence (P61169 whole entry): as above

| SMILES | ED50 (Rattus norvegicus [1]) | Max effect (Rattus norvegicus [2]) | Log Ki [3] | ID50 [4] | minimal effective dose (Rattus norvegicus [5]) | Max effect (Rattus norvegicus [6]) | Ratio [7] | pKi [8] | pKi [9] | minimal effective dose (Rattus norvegicus [10]) | pKi (D(2) dopamine receptor [11]) | Ki ratio [12] | pKi (D(2) dopamine receptor [13]) | Ki ratio [14] | pKi (D(2) dopamine receptor [15]) |
| --- | --- | --- | --- | --- | --- | --- | --- | --- | --- | --- | --- | --- | --- | --- | --- |
| COc1cc2c(cc1OC)C(CCN1CCN(c3cccc4c3OCCO4)CC1)CC2 (stereo not given) | 0.86 mg/kg | 84% | -7.81 | 40 mg/kg | > 40 mg/kg | 12% | > 16 | 6.17 | 8.80 | 2.5 mg/kg | 6.88 | 9.8 |  |  |  |
| c1ccc2c(c1)CCC2CN1CCN(c2cccc3c2OCCO3)CC1 (stereo not given) | 1.32 mg/kg | 63% | -7.75 | > 40 mg/kg | 10 mg/kg | 43% | 15.8 | 6.70 | 8.76 | 0.63 mg/kg |  | 18.6 | 7.38 | 43.6 |  |
| c1ccc2c(c1)CC(N1CCN(c3cccc4c3OCCCO4)CC1)C2 | 5.18 mg/kg | 51% | -6.68 | > 40 mg/kg | 10 mg/kg | 72% | 2 | 5.85 |  | 5 mg/kg |  | 55 |  |  | 6.71 |
| c1ccc2c(c1)CC(N1CCN(c3cccc4c3OCCO4)CC1)C2 | 1.4 mg/kg | 95% | -6.84 | > 40 mg/kg | 20 mg/kg | 46% | 31.7 | 5.75 |  | 0.63 mg/kg |  | 81 | 6.46 |  |  |
| c1ccc2c(c1)CC2CCCCN1CCN(c2cccc3c2OCCO3)CC1 (stereo not given) | 1.43 mg/kg | 88% | -7.56 | > 40 mg/kg | > 10 mg/kg | 0% | > 2 | 6.20 | 8.89 | 5 mg/kg |  | 17.8 |  | 12.5 | 7.71 |
